How the values were obtained:
[1] = tested on: patients with advanced solid tumors; experiment: Treatment-related adverse events by grade; assay type: in vivo, human
Outline: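 Patients who took at least one dose of the oral test compound, given with a dose-intense oral alkylating agent, were evaluable for toxicity. Adverse events were graded by NCI Common Toxicity Criteria v3.0, and haematological toxicities were attributed to the alkylating agent. Complete blood counts were done weekly for the first 6 wk and biweekly thereafter. Treatment ran in 28 d cycles.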

[2] = tested on: patients with rheumatoid arthritis; settings: 1200 mg/d HCQ (600 mg twice daily), after 6 wk; cited from earlier work
[3] = all patients (37 evaluable for toxicities)

CCN(CCO)CCCC(C)Nc1ccnc2cc(Cl)ccc12 (stereo not drawn) [HCQ, hydroxychloroquine]
Diarrhea G1/G2 ([1]; HCQ 400 mg (n = 4) with TMZ): 1 (25) No. (%)
Fatigue G1/G2 ([1]; HCQ 400 mg (n = 4) with TMZ): 2 (50) No. (%)
Hypotension G1/G2 ([1]; HCQ 400 mg (n = 4) with TMZ): 1 (25) No. (%)
Lymphopenia G3/G4 ([1]; HCQ 400 mg (n = 4) with TMZ): 2 (50) No. (%)
Myalgias G1/G2 ([1]; HCQ 400 mg (n = 4) with TMZ): 1 (25) No. (%)
Nausea G1/G2 ([1]; HCQ 400 mg (n = 4) with TMZ): 4 (100) No. (%)
Thrombocytopenia G1/G2 ([1]; HCQ 400 mg (n = 4) with TMZ): 1 (25) No. (%)
Vomiting G1/G2 ([1]; HCQ 400 mg (n = 4) with TMZ): 3 (75) No. (%)
Anorexia G1/G2 ([1]; HCQ 800 mg (n = 15) with TMZ): 5 (33) No. (%)
Constipation G1/G2 ([1]; HCQ 800 mg (n = 15) with TMZ): 4 (27) No. (%)
Diarrhea G1/G2 ([1]; HCQ 800 mg (n = 15) with TMZ): 2 (13) No. (%)
Dyspepsia G1/G2 ([1]; HCQ 800 mg (n = 15) with TMZ): 1 (7) No. (%)
Fatigue G1/G2 ([1]; HCQ 800 mg (n = 15) with TMZ): 7 (47) No. (%)
Headaches G1/G2 ([1]; HCQ 800 mg (n = 15) with TMZ): 2 (13) No. (%)
Leukopenia G3/G4 ([1]; HCQ 800 mg (n = 15) with TMZ): 1 (7) No. (%)
Lymphopenia G1/G2 ([1]; HCQ 800 mg (n = 15) with TMZ): 3 (20) No. (%)
Lymphopenia G3/G4 ([1]; HCQ 800 mg (n = 15) with TMZ): 1 (7) No. (%)
Myalgias G1/G2 ([1]; HCQ 800 mg (n = 15) with TMZ): 1 (7) No. (%)
Nausea G1/G2 ([1]; HCQ 800 mg (n = 15) with TMZ): 6 (40) No. (%)
Neutropenia G3/G4 ([1]; HCQ 800 mg (n = 15) with TMZ): 2 (13) No. (%)
Pruritus G1/G2 ([1]; HCQ 800 mg (n = 15) with TMZ): 1 (7) No. (%)
Rash G1/G2 ([1]; HCQ 800 mg (n = 15) with TMZ): 2 (13) No. (%)
Taste change G1/G2 ([1]; HCQ 800 mg (n = 15) with TMZ): 1 (7) No. (%)
Thrombocytopenia G3/G4 ([1]; HCQ 800 mg (n = 15) with TMZ): 2 (13) No. (%)
Vomiting G1/G2 ([1]; HCQ 800 mg (n = 15) with TMZ): 3 (20) No. (%)
Abdominal pain G1/G2 ([1]; HCQ 1000 mg (n = 7) with TMZ): 2 (29) No. (%)
Anemia G3/G4 ([1]; HCQ 1000 mg (n = 7) with TMZ): 1 (14) No. (%)
Anorexia G1/G2 ([1]; HCQ 1000 mg (n = 7) with TMZ): 1 (14) No. (%)
Constipation G1/G2 ([1]; HCQ 1000 mg (n = 7) with TMZ): 1 (14) No. (%)
Diarrhea G1/G2 ([1]; HCQ 1000 mg (n = 7) with TMZ): 3 (43) No. (%)
Dizziness G1/G2 ([1]; HCQ 1000 mg (n = 7) with TMZ): 1 (14) No. (%)
Fatigue G1/G2 ([1]; HCQ 1000 mg (n = 7) with TMZ): 5 (71) No. (%)
Headaches G1/G2 ([1]; HCQ 1000 mg (n = 7) with TMZ): 1 (14) No. (%)
Lymphopenia G1/G2 ([1]; HCQ 1000 mg (n = 7) with TMZ): 1 (14) No. (%)
Nausea G1/G2 ([1]; HCQ 1000 mg (n = 7) with TMZ): 5 (71) No. (%)
Pruritus G1/G2 ([1]; HCQ 1000 mg (n = 7) with TMZ): 1 (14) No. (%)
Rash G3/G4 ([1]; HCQ 1000 mg (n = 7) with TMZ): 1 (14) No. (%)
Taste change G1/G2 ([1]; HCQ 1000 mg (n = 7) with TMZ): 1 (14) No. (%)
Thrombocytopenia G1/G2 ([1]; HCQ 1000 mg (n = 7) with TMZ): 2 (29) No. (%)
Vomiting G1/G2 ([1]; HCQ 1000 mg (n = 7) with TMZ): 2 (29) No. (%)
Anemia G1/G2 ([1]; HCQ 1200 mg (n = 8) with TMZ): 1 (13) No. (%)
Anorexia G1/G2 ([1]; HCQ 1200 mg (n = 8) with TMZ): 3 (38) No. (%)
Bradycardia G1/G2 ([1]; HCQ 1200 mg (n = 8) with TMZ): 1 (13) No. (%)
Constipation G1/G2 ([1]; HCQ 1200 mg (n = 8) with TMZ): 2 (25) No. (%)
Diarrhea G1/G2 ([1]; HCQ 1200 mg (n = 8) with TMZ): 2 (25) No. (%)
Fatigue G1/G2 ([1]; HCQ 1200 mg (n = 8) with TMZ): 7 (88) No. (%)
Hypotension G1/G2 ([1]; HCQ 1200 mg (n = 8) with TMZ): 1 (13) No. (%)
Lymphopenia G3/G4 ([1]; HCQ 1200 mg (n = 8) with TMZ): 1 (13) No. (%)
Nausea G1/G2 ([1]; HCQ 1200 mg (n = 8) with TMZ): 4 (50) No. (%)
Nausea G3/G4 ([1]; HCQ 1200 mg (n = 8) with TMZ): 1 (13) No. (%)
Rash G1/G2 ([1]; HCQ 1200 mg (n = 8) with TMZ): 1 (13) No. (%)
Thrombocytopenia G1/G2 ([1]; HCQ 1200 mg (n = 8) with TMZ): 1 (13) No. (%)
Vomiting G1/G2 ([1]; HCQ 1200 mg (n = 8) with TMZ): 2 (25) No. (%)
Vomiting G3/G4 ([1]; HCQ 1200 mg (n = 8) with TMZ): 1 (13) No. (%)
≥ grade 1 treatment-related anorexia [1, 3]: 35%
≥ grade 1 treatment-related constipation [1, 3]: 22%
≥ grade 1 treatment-related diarrhea [1, 3]: 24%
≥ grade 1 treatment-related fatigue [1, 3]: 97%
≥ grade 1 treatment-related nausea [1, 3]: 65%
Dose-limiting toxicity as a single agent [2]: dose-limiting nausea

Reference: article PMC4203514 (Autophagy, 2014)
